From ChEMBL document CHEMBL3585281, “Antibacterial Labdane Diterpenoids from Vitex vestita” (2015)
In brackets after ≈: the same amount, converted by molar mass.

Assays:
Type in all cases: functional
Listeria monocytogenes [1] = experiment: Antibacterial activity against Listeria monocytogenes N851 after 18 hrs by agar dilution method; conditions: N851, 18 h
Summary of the method: (§1)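 Agar-dilution MIC against Gram-positive strains. Compounds in DMSO, geometric dilutions giving final 100−0.75 mg/L in Mueller Hinton agar. Strains grown 18 h at 37 °C in trypticase soy broth, diluted in sterile water, spotted by Steers inoculator (about 1000 UFC/spot). Plates incubated 18 h at 37 °C; DMSO blank; ofloxacin positive control. MIC = lowest concentration with no visible growth.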

Streptococcus agalactiae = experiment: Antibacterial activity against Streptococcus agalactiae CIP 103227 after 18 hrs by agar dilution method; conditions: ATCC 13813, 18 h; summary of the method: as §1
Enterococcus faecium [2] = experiment: Antibacterial activity against Enterococcus faecium N507 after 18 hrs by agar dilution method; conditions: N507, 18 h; summary of the method: as §1
Staphylococcus aureus [3] = experiment: Antibacterial activity against Staphylococcus aureus CIP 53156 after 18 hrs by agar dilution method; conditions: CIP 53156, 18 h; summary of the method: as §1
[4] = system: Enterococcus casseliflavus; experiment: Antibacterial activity against Enterococcus casseliflavus CIP 103018 after 18 hrs by agar dilution method; conditions: CIP 103018, 18 h; summary of the method: as §1
Enterococcus hirae = experiment: Antibacterial activity against Enterococcus hirae CIP 5855 after 18 hrs by agar dilution method; conditions: CIP 5855, 18 h; summary of the method: as §1
Staphylococcus aureus [5] = experiment: Antibacterial activity against Staphylococcus aureus ATCC 25923 after 18 hrs by agar dilution method; conditions: ATCC 25923, 18 h; summary of the method: as §1
Enterococcus faecium [6] = experiment: Antibacterial activity against Enterococcus faecium N490 after 18 hrs by agar dilution method; conditions: N490, 18 h; summary of the method: as §1
Bacillus cereus [7] = experiment: Antibacterial activity against Bacillus cereus N258 after 18 hrs by agar dilution method; conditions: N258, 18 h; summary of the method: as §1
Bacillus cereus [8] = experiment: Antibacterial activity against Bacillus cereus CIP 6624 after 18 hrs by agar dilution method; conditions: CIP 6624, 18 h; summary of the method: as §1
Enterococcus faecalis [9] = experiment: Antibacterial activity against Enterococcus faecalis N518 after 18 hrs by agar dilution method; conditions: N518, 18 h; summary of the method: as §1
Enterococcus durans = experiment: Antibacterial activity against Enterococcus durans CIP 104999 after 18 hrs by agar dilution method; conditions: CIP 104999, 18 h; summary of the method: as §1
[10] = system: Staphylococcus lugdunensis; experiment: Antibacterial activity against Staphylococcus lugdunensis ATCC 43809 after 18 hrs by agar dilution method; conditions: ATCC 43809, 18 h; summary of the method: as §1
[11] = system: Staphylococcus haemolyticus; experiment: Antibacterial activity against Staphylococcus haemolyticus CIP 8156 after 18 hrs by agar dilution method; conditions: CIP 8156, 18 h; summary of the method: as §1
Staphylococcus aureus [12] = experiment: Antibacterial activity against Staphylococcus aureus CRBIP 2121 after 18 hrs by agar dilution method; conditions: CRBIP 2121, 18 h; summary of the method: as §1
[13] = system: Staphylococcus epidermidis; experiment: Antibacterial activity against Staphylococcus epidermidis CIP 53124 after 18 hrs by agar dilution method; conditions: CIP 53124, 18 h; summary of the method: as §1
Enterococcus faecalis [14] = experiment: Antibacterial activity against Enterococcus faecalis N491 after 18 hrs by agar dilution method; conditions: N491, 18 h; summary of the method: as §1
Bacillus cereus [15] = experiment: Antibacterial activity against Bacillus cereus N349 after 18 hrs by agar dilution method; conditions: N349, 18 h; summary of the method: as §1
Enterococcus faecium [16] = experiment: Antibacterial activity against Enterococcus faecium N733 after 18 hrs by agar dilution method; conditions: N733, 18 h; summary of the method: as §1
Staphylococcus aureus [17] = experiment: Antibacterial activity against Staphylococcus aureus CIP 483 after 18 hrs by agar dilution method; conditions: CIP 483, 18 h; summary of the method: as §1
Bacillus cereus [18] = experiment: Antibacterial activity against Bacillus cereus N190 after 18 hrs by agar dilution method; conditions: N190, 18 h; summary of the method: as §1
Mammaliicoccus sciuri = experiment: Antibacterial activity against Staphylococcus sciuri N993 after 18 hrs by agar dilution method; conditions: N993, 18 h; summary of the method: as §1
[19] = system: Staphylococcus saprophyticus; experiment: Antibacterial activity against Staphylococcus saprophyticus CIP 76125 after 18 hrs by agar dilution method; conditions: CIP 76125, 18 h; summary of the method: as §1
Bacillus spizizenii = experiment: Antibacterial activity against Bacillus subtilis ATCC 6633 after 18 hrs by agar dilution method; conditions: ATCC 6633, 18 h; summary of the method: as §1
Listeria innocua = experiment: Antibacterial activity against Listeria innocua E044 after 18 hrs by agar dilution method; conditions: E044, 18 h; summary of the method: as §1
Staphylococcus aureus [20] = experiment: Antibacterial activity against Staphylococcus aureus ATCC 9144 oxford after 18 hrs by agar dilution method; summary of the method: as §1
Enterococcus faecium [21] = experiment: Antibacterial activity against Enterococcus faecium N823 after 18 hrs by agar dilution method; conditions: N823, 18 h; summary of the method: as §1
Listeria monocytogenes [22] = experiment: Antibacterial activity against Listeria monocytogenes CIP 103575 after 18 hrs by agar dilution method; conditions: CIP 103575, 18 h; summary of the method: as §1
Listeria monocytogenes [23] = experiment: Antibacterial activity against Listeria monocytogenes N836 after 18 hrs by agar dilution method; conditions: N836, 18 h; summary of the method: as §1
Staphylococcus aureus [24] = experiment: Antibacterial activity against Staphylococcus aureus CIP 53154 after 18 hrs by agar dilution method; conditions: CIP 53154, 18 h; summary of the method: as §1
Enterococcus faecalis [25] = experiment: Antibacterial activity against Enterococcus faecalis N520 after 18 hrs by agar dilution method; conditions: N520, 18 h; summary of the method: as §1
Enterococcus avium = experiment: Antibacterial activity against Enterococcus avium CIP 104053 after 18 hrs by agar dilution method; conditions: CIP 104053, 18 h; summary of the method: as §1
[26] = system: Staphylococcus saprophyticus; experiment: Antibacterial activity against Staphylococcus saprophyticus E260 after 18 hrs by agar dilution method; conditions: E260, 18 h; summary of the method: as §1
Enterococcus gallinarum [27] = experiment: Antibacterial activity against Enterococcus gallinarum N492 after 18 hrs by agar dilution method; conditions: N492, 18 h; summary of the method: as §1
Corynebacterium striatum = experiment: Antibacterial activity against Corynebacterium striatum N840 after 18 hrs by agar dilution method; conditions: N840, 18 h; summary of the method: as §1
Listeria monocytogenes [28] = experiment: Antibacterial activity against Listeria monocytogenes N783 after 18 hrs by agar dilution method; conditions: N783, 18 h; summary of the method: as §1
[29] = system: Staphylococcus intermedius; experiment: Antibacterial activity against Staphylococcus intermedius N987 after 18 hrs by agar dilution method; conditions: N987, 18 h; summary of the method: as §1
Enterococcus gallinarum [30] = experiment: Antibacterial activity against Enterococcus gallinarum CIP 105985 after 18 hrs by agar dilution method; conditions: CIP 105985, 18 h; summary of the method: as §1
Enterococcus faecalis [31] = experiment: Antibacterial activity against Enterococcus faecalis CIP 103214 after 18 hrs by agar dilution method; conditions: CIP 103214, 18 h; summary of the method: as §1
Enterococcus gallinarum [32] = experiment: Antibacterial activity against Enterococcus gallinarum N489 after 18 hrs by agar dilution method; conditions: N489, 18 h; summary of the method: as §1
[33] = system: Enterococcus casseliflavus; experiment: Antibacterial activity against Enterococcus casseliflavus N487 after 18 hrs by agar dilution method; conditions: N487, 18 h; summary of the method: as §1
Staphylococcus aureus [34] = experiment: Antibacterial activity against Staphylococcus aureus CIP 7625 after 18 hrs by agar dilution method; conditions: CIP 7625, 18 h; summary of the method: as §1
Enterococcus faecium [35] = experiment: Antibacterial activity against Enterococcus faecium CIP 107387 after 18 hrs by agar dilution method; conditions: CIP 107387, 18 h; summary of the method: as §1
Staphylococcus aureus [36] = experiment: Antibacterial activity against Staphylococcus aureus CIP 5710 after 18 hrs by agar dilution method; conditions: CIP 5710, 18 h; summary of the method: as §1
Enterococcus faecium [37] = experiment: Antibacterial activity against Enterococcus faecium CIP 103014 after 18 hrs by agar dilution method; conditions: CIP 103014, 18 h; summary of the method: as §1
Enterococcus faecalis [38] = experiment: Antibacterial activity against Enterococcus faecalis CIP 104676 after 18 hrs by agar dilution method; conditions: CIP 104676, 18 h; summary of the method: as §1

Q: How did the MIC (Listeria monocytogenes [1]) turn out when `CC1COc2c(N3CCN(C)CC3)c(F)cc3c(=O)c(C(=O)O)cn1c23` (stereo unspecified) [OFLOXACIN] was run?
A: The MIC was 6 µM (≈ 2.17 µg/mL).

Q: What about the MIC (Streptococcus agalactiae) of the same molecule?
A: Its MIC is 1.4 µM (≈ 0.506 µg/mL).

Q: And the MIC (Enterococcus faecium [2])?
A: Its MIC is 354 µM (≈ 128 µg/mL).

Q: What about the MIC (Staphylococcus aureus [3]) of the same molecule?
A: The MIC was 0.7 µM (≈ 0.253 µg/mL).

Q: And the MIC [4]?
A: Its MIC is 11 µM (≈ 3.98 µg/mL).

Q: What about the MIC (Enterococcus hirae) of the same molecule?
A: Its MIC is 3 µM (≈ 1.08 µg/mL).

Q: What about the MIC (Staphylococcus aureus [5]) of the same molecule?
A: The MIC was 1.4 µM (≈ 0.506 µg/mL).

Q: And the MIC (Enterococcus faecium [6])?
A: Its MIC is 6 µM (≈ 2.17 µg/mL).

Q: What about the MIC (Bacillus cereus [7]) of the same molecule?
A: Its MIC is 0.7 µM (≈ 0.253 µg/mL).

Q: What about the MIC (Bacillus cereus [8]) of the same molecule?
A: The MIC was 0.7 µM (≈ 0.253 µg/mL).

Q: What about the MIC (Enterococcus faecalis [9]) of the same molecule?
A: The MIC was 11 µM (≈ 3.98 µg/mL).

Q: And the MIC (Enterococcus durans)?
A: Its MIC is 1.4 µM (≈ 0.506 µg/mL).

Q: What about the MIC [10] of the same molecule?
A: Its MIC is 3 µM (≈ 1.08 µg/mL).

Q: What about the MIC [11] of the same molecule?
A: The MIC was 0.7 µM (≈ 0.253 µg/mL).

Q: And the MIC (Staphylococcus aureus [12])?
A: Its MIC is 177 µM (≈ 64 µg/mL).

Q: And the MIC [13]?
A: Its MIC is 1.4 µM (≈ 0.506 µg/mL).

Q: What about the MIC (Enterococcus faecalis [14]) of the same molecule?
A: The MIC was 6 µM (≈ 2.17 µg/mL).

Q: What about the MIC (Bacillus cereus [15]) of the same molecule?
A: The MIC was 1.4 µM (≈ 0.506 µg/mL).

Q: And the MIC (Enterococcus faecium [16])?
A: The MIC was > 354 µM.

Q: And the MIC (Staphylococcus aureus [17])?
A: The MIC was 0.7 µM (≈ 0.253 µg/mL).

Q: What about the MIC (Bacillus cereus [18]) of the same molecule?
A: Its MIC is 0.7 µM (≈ 0.253 µg/mL).

Q: What about the MIC (Mammaliicoccus sciuri) of the same molecule?
A: Its MIC is 3 µM (≈ 1.08 µg/mL).

Q: And the MIC [19]?
A: The MIC was 3 µM (≈ 1.08 µg/mL).

Q: And the MIC (Bacillus spizizenii)?
A: The MIC was ≤ 0.2 µM.

Q: And the MIC (Listeria innocua)?
A: Its MIC is 11 µM (≈ 3.98 µg/mL).

Q: What about the MIC (Staphylococcus aureus [20]) of the same molecule?
A: Its MIC is 0.7 µM (≈ 0.253 µg/mL).

Q: And the MIC (Enterococcus faecium [21])?
A: The MIC was 354 µM (≈ 128 µg/mL).

Q: And the MIC (Listeria monocytogenes [22])?
A: Its MIC is 6 µM (≈ 2.17 µg/mL).

Q: And the MIC (Listeria monocytogenes [23])?
A: The MIC was 6 µM (≈ 2.17 µg/mL).

Q: And the MIC (Staphylococcus aureus [24])?
A: Its MIC is 0.7 µM (≈ 0.253 µg/mL).

Q: What about the MIC (Enterococcus faecalis [25]) of the same molecule?
A: The MIC was 354 µM (≈ 128 µg/mL).

Q: And the MIC (Enterococcus avium)?
A: The MIC was 6 µM (≈ 2.17 µg/mL).

Q: What about the MIC [26] of the same molecule?
A: Its MIC is 3 µM (≈ 1.08 µg/mL).

Q: What about the MIC (Enterococcus gallinarum [27]) of the same molecule?
A: Its MIC is 11 µM (≈ 3.98 µg/mL).

Q: And the MIC (Corynebacterium striatum)?
A: Its MIC is > 354 µM.

Q: And the MIC (Listeria monocytogenes [28])?
A: The MIC was 6 µM (≈ 2.17 µg/mL).

Q: And the MIC [29]?
A: The MIC was 89 µM (≈ 32.2 µg/mL).

Q: What about the MIC (Enterococcus gallinarum [30]) of the same molecule?
A: Its MIC is 11 µM (≈ 3.98 µg/mL).

Q: And the MIC (Enterococcus faecalis [31])?
A: Its MIC is 3 µM (≈ 1.08 µg/mL).

Q: And the MIC (Enterococcus gallinarum [32])?
A: The MIC was 6 µM (≈ 2.17 µg/mL).

Q: And the MIC [33]?
A: The MIC was 11 µM (≈ 3.98 µg/mL).

Q: What about the MIC (Staphylococcus aureus [34]) of the same molecule?
A: The MIC was 1.4 µM (≈ 0.506 µg/mL).

Q: And the MIC (Enterococcus faecium [35])?
A: The MIC was 177 µM (≈ 64 µg/mL).

Q: And the MIC (Staphylococcus aureus [36])?
A: The MIC was 0.7 µM (≈ 0.253 µg/mL).

Q: What about the MIC (Enterococcus faecium [37]) of the same molecule?
A: Its MIC is 22 µM (≈ 7.95 µg/mL).

Q: And the MIC (Enterococcus faecalis [38])?
A: The MIC was 3 µM (≈ 1.08 µg/mL).
